Assay results taken from ChEMBL document CHEMBL3612009, “Synthesis and structure-activity relationship study of a new series of antiparasitic aryloxyl thiosemicarbazones inhibiting Trypanosoma cruzi cruzain” (Eur J Med Chem, 2015).

Assays:
[1] = tested on: Trypanosoma cruzi; assay: Antiparasitic activity against trypomastigotes of Trypanosoma cruzi Y assessed as reduction of parasite count after 24 hrs; format: functional
[2] = tested on: Trypanosoma cruzi; assay: Antitrypanosomal activity against amastigote and trypomastigote forms of Trypanosoma cruzi Tulahuen expressing beta-galactosidase gene infected in mouse L-929 cells assessed as inhibition of parasite growth at 100 uM after 7 days by colorimetric betagalactosidase assay; format: functional; conditions: L929, 168 h
[3] = target: Cruzipain (Trypanosoma cruzi) (UniProt P25779); assay: Inhibition of Trypanosoma cruzi catalytic activity of cruzain using Z-FR-AMC as substrate at 50 uM after 10 mins by fluorescence assay
Cruzipain (Trypanosoma cruzi), sequence (P25779 123-467 limits assumed): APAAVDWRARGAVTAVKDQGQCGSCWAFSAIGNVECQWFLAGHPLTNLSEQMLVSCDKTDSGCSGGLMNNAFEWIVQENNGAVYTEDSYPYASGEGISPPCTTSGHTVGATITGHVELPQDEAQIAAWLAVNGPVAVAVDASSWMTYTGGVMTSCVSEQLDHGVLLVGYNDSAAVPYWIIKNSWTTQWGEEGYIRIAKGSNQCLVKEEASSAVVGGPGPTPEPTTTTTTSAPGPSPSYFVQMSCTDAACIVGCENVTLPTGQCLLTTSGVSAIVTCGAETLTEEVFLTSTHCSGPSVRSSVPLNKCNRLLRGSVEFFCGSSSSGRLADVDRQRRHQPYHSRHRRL

[4] = tested on: Trypanosoma cruzi; assay: Antiparasitic activity against epimastigotes of Trypanosoma cruzi Dm28c assessed as reduction of parasite count after 5 days; format: functional; conditions: 120 h
[5] = tested on: Trypanosoma cruzi; assay: Antitrypanosomal activity against amastigote and trypomastigote forms of Trypanosoma cruzi Tulahuen expressing beta-galactosidase gene infected in mouse L-929 cells assessed as inhibition of parasite growth after 7 days by colorimetric betagalactosidase assay; format: functional, organism-based; conditions: L929, 168 h
[6] = Selectivity index, ratio of CC50 for mouse L929 cells to IC50 for amastigote and trypomastigote forms of Trypanosoma cruzi Tulahuen; format: functional
Method in brief: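 SI = CC50 in uninfected L-929 fibroblasts (alamarBlue, 96 h) divided by IC50 against intracellular amastigote/trypomastigote forms (beta-galactosidase assay, 7 days).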

[7] = Cytotoxicity against mouse L929 cells assessed as cell viability after 96 hrs by alamarBlue assay; format: cell-based
Method in brief: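 Uninfected L-929 cells at the same cell number and timing as the beta-galactosidase assay; increasing concentrations starting at the T. cruzi IC50, quadruplicate. After 96 h, alamarBlue added; absorbance at 570 and 600 nm read 6 h later. Viability as % reduction versus untreated; CC50 by linear interpolation.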

[8] = Cytotoxicity against BALB/c mouse splenocytes assessed as maximum non-toxic concentration by measuring [3H]-thymidine incorporation after 24 hrs by liquid scintillation counting; format: cell-based, Splenocyte
Method in brief: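 BALB/c splenocytes, 5 x 10^6 cells/well, given compounds at 1.23, 3.7, 33.33 and 100 µg/mL, 1% DMSO final, triplicate; 24 h at 37 °C, 5% CO2. Then 1.0 µCi [3H]-thymidine added; cells harvested and counted by liquid scintillation. Highest non-cytotoxic concentration taken from % incorporation.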

Structure (SMILES)	inhibition [3] [%]	IC50 [4] [µM]	IC50 [5] [µM]	CC50 [1] [µM]	inhibition at 100 µM [2] [%]	Ratio CC50/IC50 [6]	CC50 at 96 h [7] [µM]	MNTC at 24 h [8] [nM]
COc1ccc(/C(COc2ccc(Br)cc2)=N\NC(=S)Nc2ccccc2)cc1	42.8	10.2			> 70			
CCc1ccc(OC/C(=N\NC(N)=S)c2ccc(Br)cc2)cc1	75.1	2.1	6.4	1.8	> 70	<4	< 25.5	2600
Cc1ccc(/C(COc2ccc(Br)cc2)=N\NC(N)=S)cc1	70.9	3.7	7.9	3.1	> 70	1.7	13.2	13200
CC(=O)Nc1ccc(OC/C(=N\NC(N)=S)c2ccc(Br)cc2)cc1	80.7	15.6	43.2	3.5	> 70	2.2	94.9	2400
NC(=S)N/N=C(/COc1ccc(Br)cc1)c1cccc2ccccc12	73.6	7.5	4.8	14.7	> 70	2.5	12.1	2400
NC(=S)N/N=C(\COc1ccc(-c2ccccc2)cc1)c1ccc(Br)cc1	63.7	4.1	76.6	12.3	> 70	1.2	90.8	22700
NC(=S)N/N=C(/COc1ccc(Br)cc1)c1ccc(F)cc1	53.1	3.8	10.7	3.6	> 70	<2.5	< 26.2	2600
NC(=S)N/N=C(/COc1ccc(Br)cc1)c1ccc(Cl)cc1	67.5	3.6	14.8	5.3	> 70	1.7	25.1	12500
CNC(=S)N/N=C(/COc1ccc(Br)cc1)c1ccc(F)cc1	30	15.7		7.4	> 70			
NC(=S)N/N=C(\COc1ccc2ccccc2c1)c1ccc(Br)cc1	72.1	5.3	13.5	5	> 70	>14.3	> 193	2400
CC1CS(=O)(=O)CCN1/N=C/c1ccc([N+](=O)[O-])o1 (stereo unspecified) [NIFURTIMOX]				2.7				
COc1cccc(OC/C(=N\NC(N)=S)c2ccc(Br)cc2)c1	62.8	3.7	9.9	1.2	> 70	5.1	50.7	2500
NC(=S)N/N=C(/COc1ccc(Br)cc1)c1ccccc1	67.6	14.5	10.2	2.4	> 70	<2.7	< 27.5	68600
NC(=S)N/N=C(\COc1ccccc1Cl)c1ccc(Br)cc1	58.9	3.5	13.5	6	> 70	1.9	25.1	< 2500
COc1ccc(OC/C(=N\NC(N)=S)c2ccc(Br)cc2)cc1	75.8	1.8	8.9	3.7	> 70	11.4	102	< 2500
NC(=S)N/N=C(/COc1ccc(Br)cc1)c1ccc(Br)cc1	11.8	11.9	< 8.1	3.9	> 70	>2.8	22.6	22600

More lines, main results first:

inhibition [3] [%]	IC50 [4] [µM]	IC50 [5] [µM]	Structure (SMILES)	CC50 [1] [µM]	inhibition at 100 µM [2] [%]	Ratio CC50/IC50 [6]	CC50 at 96 h [7] [µM]	MNTC at 24 h [8] [nM]
29.8	4.5		CNC(=S)N/N=C(/COc1ccc(Br)cc1)c1ccc(OC)cc1	3.6	> 70			
81.8	4.4	10.8	NC(=S)N/N=C(\COc1cccc(Cl)c1Cl)c1ccc(Br)cc1	5.7	> 70	2.8	23.1	23100
51.8	2.2	25.1	NC(=S)N/N=C(\COc1cccc(Cl)c1)c1ccc(Br)cc1	1.6	> 70	<2	< 50.2	2500
38.7	3.1	11.9	COc1ccc(/C(COc2ccc(Br)cc2)=N\NC(N)=S)cc1	5	> 70	<2.1	< 25.4	2500
61.8	3	5.4	NC(=S)N/N=C(\COc1ccccc1)c1ccc(Br)cc1	6.6	> 70	10.2	54.9	137000
85.3	5.2	15.2	CC(C)(C)c1ccc(OC/C(=N\NC(N)=S)c2ccc(Br)cc2)cc1	2.2	> 70	1.6	23.8	2400
35			Fc1ccc(/C(COc2ccc(Br)cc2)=N\NC(=S)Nc2ccccc2)cc1	15.6	> 70			
	3	48.3	NC(=S)N/N=C(\COc1cccc2ccccc12)c1ccc(Br)cc1	3.4	> 70	<2	< 96.5	2400
63.3	2.9	8.6	NC(=S)N/N=C(\COc1ccc(I)cc1)c1ccc(Br)cc1	2.1	> 70	2.4	< 20.4	2100
65.4	4.4	> 182	NC(=S)N/N=C(\COc1cccc(-c2ccccc2)c1)c1ccc(Br)cc1	28.3	> 70			2300
73.6	4.6	11.2	NC(=S)N/N=C(\COc1ccc(Cl)cc1)c1ccc(Br)cc1	5.7	> 70	<2.2	< 25.1	< 2500
81.3	3.9	149	NC(=S)N/N=C(\COc1cccc(Br)c1)c1ccc(Br)cc1	6.2	> 70	>1.2	> 180	2700
